Measurements taken from ChEMBL document CHEMBL1141776, “Gymnoascolides A-C: aromatic butenolides from an Australian isolate of the soil ascomycete Gymnoascus reessii” (2005).
Calls of active or inactive are those of the source. The rule behind the calls is not given here.

Tests used:
Parastagonospora nodorum = test: Antifungal activity against Septoria nodorum after 48 hrs by agar-based microtiter plate assay; type: functional
How it was run: (§1)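 Agar-based microtiter plate assay: spores (20 000 sp/well) applied to potato dextrose agar in wells containing serial 2-fold dilutions of test compound. Plates incubated at 24 °C; fungal growth assessed qualitatively at 48 h.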

Candida albicans [1] = test: Antifungal activity against Candida albicans after 48 hrs by agar-based microtiter plate assay; type: functional; how it was run: as §1
Candida albicans [2] = test: Antifungal activity against Candida albicans up to […] after 48 hrs by agar-based microtiter plate assay; type: functional, organism-based; how it was run: as §1
NS1 = test: Cytotoxicity against mouse NS1 cells; type: functional, cell-based
Bacillus subtilis = test: Antibacterial activity against Bacillus subtilis; type: functional, organism-based
[3] = system: Haemonchus contortus (nematode); test: Nematicidal activity against Haemonchus contortus

C[C@@H]1[C@H](O)[C@@H](C)/C=C/C=C/C=C/C=C/C=C/C=C/C=C/[C@H](O[C@@H]2O[C@H](C)[C@@H](O)[C@H](N)[C@@H]2O)C[C@@H]2O[C@](O)(C[C@@H](O)C[C@@H](O)[C@H](O)CC[C@@H](O)C[C@@H](O)CC(=O)O[C@H]1C)C[C@H](O)[C@H]2C(=O)O [AMPHOTERICIN B]
LD99 (Parastagonospora nodorum): 0.0031 mg/mL | LD99 (Candida albicans [1]): 0.0031 mg/mL

C[C@@H]1C[C@@H]([C@H](O)CC2CC(=O)NC(=O)C2)C(=O)[C@@H](C)C1 [CYCLOHEXIMIDE]
LD99 (Parastagonospora nodorum): 0.0063 mg/mL | Activity (Candida albicans [2]): inactive

C[C@@H]1C[C@H]2O[C@@H]2/C=C\C=C\C(=O)Cc2c(Cl)c(O)cc(O)c2C(=O)O1 [RADICICOL]
LD99 (Parastagonospora nodorum): 0.012 mg/mL | LD99 (Candida albicans [1]): 0.012 mg/mL

CCCC[C@H]1C(=O)O[C@H](C)[C@H](NC(=O)c2cccc(NC=O)c2O)C(=O)O[C@@H](C)[C@@H]1OC(=O)CC(C)C [ANTIMYCIN A3]
LD99 (Parastagonospora nodorum): 0.0002 mg/mL | LD99 (Candida albicans [1]): 0.05 mg/mL

CN(CC[C@H](N)CC(=O)N[C@@H]1C=C[C@@H](n2ccc(N)nc2=O)O[C@H]1C(=O)O)C(=N)N.Cl [BLASTICIDIN S HCL]
LD99 (Parastagonospora nodorum): 0.0016 mg/mL | LD99 (Candida albicans [1]): 0.00039 mg/mL

CO[C@@H]1OC(=O)C(c2ccccc2)=C1C(O)c1ccccc1 (stereo partly specified)
Activity (NS1): inactive | Activity (Bacillus subtilis): inactive | Activity [3]: inactive

O=C1OCC(Cc2ccccc2)=C1c1ccccc1 [GYMNOASCOLIDE A]
Activity (NS1): inactive | Activity (Bacillus subtilis): inactive | LD99 (Parastagonospora nodorum): 0.013 mg/mL | Activity (Candida albicans [2]): inactive | Activity [3]: inactive

CO[C@H]1OC(=O)C(c2ccccc2)=C1C(O)c1ccccc1 (stereo partly specified)
Activity (NS1): inactive | Activity (Bacillus subtilis): inactive | Activity [3]: inactive
